# High-throughput results from PubChem BioAssay.
# Only some compounds are listed: those with a hit (about 2.3% of all), similar ones and a draw of the others.
# PLCg1 inh: PLC-gamma1 enzyme inhibitors, primary screen, biochemical, fluorescence, purified enzyme | inhibition, % at 12.2 µM | 370,000 compounds, 0.84% hits | fluorogenic substrate | 1-phosphatidylinositol 4,5-bisphosphate phosphodiesterase gamma-1 (Homo sapiens), P19174 | AID 720700, 2013; in the data active means inhibition above about 9.5%
# Target sequence (P19174 whole entry, looked up): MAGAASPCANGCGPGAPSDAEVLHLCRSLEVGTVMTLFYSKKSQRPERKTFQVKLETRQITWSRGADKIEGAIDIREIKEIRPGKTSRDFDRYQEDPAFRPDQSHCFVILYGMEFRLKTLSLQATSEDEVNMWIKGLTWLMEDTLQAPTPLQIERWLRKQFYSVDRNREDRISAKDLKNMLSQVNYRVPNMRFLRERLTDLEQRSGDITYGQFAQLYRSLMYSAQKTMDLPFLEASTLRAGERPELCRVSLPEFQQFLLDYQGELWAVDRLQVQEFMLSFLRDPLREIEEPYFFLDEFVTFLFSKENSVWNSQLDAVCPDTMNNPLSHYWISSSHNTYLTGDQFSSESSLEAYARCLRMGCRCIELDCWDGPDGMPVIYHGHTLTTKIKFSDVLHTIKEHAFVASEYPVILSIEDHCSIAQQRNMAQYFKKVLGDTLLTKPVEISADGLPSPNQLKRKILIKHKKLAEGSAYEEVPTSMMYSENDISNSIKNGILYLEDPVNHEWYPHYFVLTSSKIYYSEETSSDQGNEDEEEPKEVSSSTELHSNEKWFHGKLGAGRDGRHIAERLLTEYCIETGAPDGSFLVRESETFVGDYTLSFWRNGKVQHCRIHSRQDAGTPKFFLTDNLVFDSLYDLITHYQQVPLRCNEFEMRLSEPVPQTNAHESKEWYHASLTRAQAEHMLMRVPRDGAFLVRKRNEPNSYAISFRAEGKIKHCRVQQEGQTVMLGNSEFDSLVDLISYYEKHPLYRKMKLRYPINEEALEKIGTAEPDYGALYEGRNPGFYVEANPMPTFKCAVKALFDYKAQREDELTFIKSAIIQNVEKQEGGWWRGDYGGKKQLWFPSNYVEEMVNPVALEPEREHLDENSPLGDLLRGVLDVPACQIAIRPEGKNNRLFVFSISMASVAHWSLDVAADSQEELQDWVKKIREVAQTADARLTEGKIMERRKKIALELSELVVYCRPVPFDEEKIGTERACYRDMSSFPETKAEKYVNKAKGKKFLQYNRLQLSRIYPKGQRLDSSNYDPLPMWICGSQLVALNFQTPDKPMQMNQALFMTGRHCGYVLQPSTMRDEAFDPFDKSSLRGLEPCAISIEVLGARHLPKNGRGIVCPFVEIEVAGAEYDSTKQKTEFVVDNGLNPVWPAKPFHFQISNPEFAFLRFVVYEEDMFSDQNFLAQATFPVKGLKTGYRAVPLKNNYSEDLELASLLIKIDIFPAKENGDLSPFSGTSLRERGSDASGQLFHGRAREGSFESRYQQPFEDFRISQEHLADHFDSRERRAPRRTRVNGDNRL
# ADAM10 inh: human ADAM10 inhibitors, primary screen, biochemical, QFRET, HTS. 370,000 compounds, 0.62% hits. recombinant ADAM10, EDANS/DABCYL FRET peptide cleavage, 3 h. Disintegrin and metalloproteinase domain-containing protein 10 (Homo sapiens), O14672. inhibition, % at 7 µM;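 active means inhibition above a per-campaign cutoff equal to the mean of compounds falling between control-based bounds plus 3 SD, cut at about 20% in these data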
# PLCb3 inh: human PLC-beta3 inhibitors, primary screen, biochemical, fluorescence; 1-phosphatidylinositol 4,5-bisphosphate phosphodiesterase beta-3 (Homo sapiens), Q01970; Purified PLC-beta3, fluorogenic substrate; inhibition, % at 12.2 µM; 370,000 compounds, 0.18% hits
# ADAM17 inh: ADAM17 inhibitors, primary screen, biochemical, QFRET; Disintegrin and metalloproteinase domain-containing protein 17 (Homo sapiens), P78536; recombinant ADAM17, EDANS/DABCYL FRET peptide cleavage; inhibition, % at 6.95 µM; 370,000 compounds, 0.83% hits;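 active means inhibition above the mean of compounds lying between control limits plus 3 SD, set per campaign, cut at about 8.5% in these data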
# Tb MetRS inh: T. brucei MetRS inhibitors, primary screen, biochemical, luminescence | purified T. brucei MetRS, ATP depletion, Kinase-Glo luminescence | 360,000 compounds, 0.4% hits | inhibition, % at 11.9 µM;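 active means inhibition above a per-plate cutoff of the control wells' mean inhibition plus 3 SD, cut at about 5.5% in these data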
#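 Assay system: T. brucei methionyl-tRNA synthetase, purified | Medium: HEPES buffer with MgCl2, KCl, DTT, spermine, BSA, pyrophosphatase | Compound: 11.9 µM single point | Incubation: 15 min enzyme-compound preincubation, 2 h reaction, 10 min detection, 25 °C | Measured by: Kinase-Glo luciferase luminescence reporting remaining unconsumed ATP | Measure: % inhibition normalized to control-well medians | Replication: Singlicate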
# PLCg1 ctr: PLC-gamma1 enzyme inhibitors, counter-screen for PLC-beta3 inhibitor project, biochemical, fluorescence | 3,300 compounds, 3.1% hits | shares compounds with PLCg1 inh | inhibition, % at 12.3 µM | purified PLC-gamma1, fluorogenic substrate; in the data active means inhibition above about 9.5%
# PLCbeta3 conf: PLC-beta3 inhibitor confirmation, biochemical, fluorescence, purified enzyme. shares compounds with PLCg1 inh. 3,300 compounds, 1% hits. inhibition, % at 12.3 µM. AID 743261, 2014. fluorogenic substrate fluorescence
# Hits are given with their value; – = inactive; · = not tested or not shown. Unless noted, no stated cut-off is given here; in the data, active means inhibition above about 11%; inactive means the rest.
SMILES,PLCg1 inh,ADAM10 inh,PLCb3 inh,ADAM17 inh,Tb MetRS inh,PLCg1 ctr,PLCbeta3 conf
Cc1ccnc(NC(=O)C23CC4CC(CC(C4)C2)C3)c1,–,–,11,–,–,–,–
CSc1ccc(CN2CCC2(C)C(=O)NC2CCN(Cc3ccccc3)CC2)cc1 (stereo unspecified),–,–,–,–,–,·,·
COC(=O)[C@]12C[C@H](CC(=O)NCc3ccc(C)o3)C(=O)N(Cc3ccco3)C1=C[C@H](C(C)(C)C)O[C@@H]2C,–,–,–,–,·,·,·
Cc1ccc(S(=O)(=O)N2[C@@H](CO)CO[C@H]2CC(=O)c2ccc(F)cc2)cc1,–,–,–,–,–,·,·
Cc1ccc(S(=O)(=O)N2CCC(C(=O)OC(C)C(=O)NC3CCCCC3C)CC2)cc1C (stereo unspecified),–,–,–,–,–,·,·
NC(=O)c1ccc(NC(=O)CN2C(=O)NC(c3ccccc3)(c3ccccc3)C2=O)cc1,10,–,–,–,–,–,–
COc1ccc(-c2nc3c(C)cc(Br)cn3c2Cc2ccccc2C(F)(F)F)cc1OC,–,–,–,–,·,·,·
O=[N+]([O-])c1ncn(Cc2ccccc2Cl)n1,–,–,13,–,–,–,–
CCN(CC(=O)NCc1cccs1)S(=O)(=O)c1cc(NC(C)=O)ccc1OC,9.6,–,–,–,–,–,–
CCCNC(=O)CNC(=O)c1ccc(C#N)cc1,–,–,–,–,–,·,·
COc1ccccc1OCCCN1CCC(C(O)(c2ccccc2)c2ccccc2)CC1,–,–,–,–,–,·,·
CCOC(=O)CCCNC(=O)OC1CC2CC1[C@H]1CCCCN1[C@H]2C (stereo partly specified),–,–,–,–,·,·,·
CCOc1ccc(NC(=O)CN(C)C(=O)CCCOc2ccc(Cl)c(C)c2)cc1OCC,9.6,–,–,–,–,–,–
Cc1nccn1CCCNC(=O)c1nc(Cn2cc([N+](=O)[O-])cn2)no1,9.6,–,–,–,–,–,–
CN1CCOc2ccc(S(=O)(=O)NCCc3ccc(Cl)cc3)cc21,13,–,–,–,–,–,–
CCN(c1ccccc1)S(=O)(=O)c1ccc(Cl)c(C(=O)NCC2CCCO2)c1 (stereo unspecified),12,–,–,–,–,–,–
Brc1ccc(/C=C/C=N/Nc2nc3ccccc3s2)cc1,–,–,–,–,–,·,·
CN(c1ccc(NC(=O)Cc2cn(C)c3ccccc23)cc1)c1ccccn1,–,–,–,–,·,·,·
c1ccc(N2CCOCCOCCOCCOCC2)cc1,12,–,–,–,–,–,–
CCn1cc(C(=O)O)c(=O)c2ccc(C)nc21,10,–,–,–,–,–,–
Cc1cc(NC(=O)CSc2nnc(-c3cccs3)n2N)no1,9.9,–,–,–,–,–,–
NNC(=O)c1c[nH]c2ccc(OCc3ccccc3)cc12,–,–,–,–,–,·,·
COC(=O)C1=C(C)N(CCCC(=O)O)C(=O)NC1c1ccccc1OS(=O)(=O)c1ccccc1[N+](=O)[O-] (stereo unspecified),–,–,–,–,–,·,·
CCCCC[C@H](C)N1C[C@@H](COCc2ccccc2)Oc2cc(N3CC[C@@H](O)C3)ccc2S1(=O)=O,–,–,–,–,–,·,·
COC(=O)[C@]12C[C@H](CC(=O)NCC3CCCCC3)C(=O)N(Cc3cccc4ccccc34)C1=C[C@H](C1CCCC1)O[C@@H]2C,11,–,–,–,·,–,–
SMILES,PLCg1 inh,ADAM10 inh,PLCb3 inh,ADAM17 inh,Tb MetRS inh,PLCg1 ctr,PLCbeta3 conf
O=C(Nc1ccccc1N1CCN(C(=O)c2ccc(Cl)cc2)CC1)c1cccc(F)c1,12,–,–,–,–,–,–
COc1cccc(C=NNC(=O)C(C)SC(C)C(=O)NN=Cc2cccc(OC)c2)c1 (stereo unspecified),–,–,–,–,–,·,·
COc1ccc(C(=O)N2CCC(O)(c3ccc(F)cc3)CC2)cc1OC,10,–,–,–,–,–,–
N#CCCSCc1ccc(OCC(=O)O)cc1,9.9,–,–,–,–,–,–
CC(=O)OC(C(=O)Nc1nccs1)c1ccccc1 (stereo unspecified),13.3,–,–,–,–,–,–
O=C(O)CCCn1cc(NC(=O)COc2ccccc2)cn1,11,–,–,–,–,–,–
C=C(C)COc1ccc(-c2nc(N)nc(C)c2Oc2ccccc2OC)c(O)c1,–,–,–,–,–,·,·
Cc1csc2c(NCCCN3CCOCC3)ncnc12,13,–,–,–,–,–,–
CC1=C(C)CC(C(=O)NNC(=O)c2ccccc2)C(C(=O)O)C1 (stereo unspecified),11,–,–,–,–,–,–
Cc1c(NC(=O)CN2C(=O)NC(C)(c3ccccc3)C2=O)c(=O)n(-c2ccccc2)n1C (stereo unspecified),–,–,–,–,–,·,·
CN(Cc1cn(-c2ccccc2)nc1-c1cc2ccccc2o1)C(=O)CCC(=O)O,10,–,–,–,–,–,–
CCCOc1ccc(N2C(=O)CC(S/C(N)=N/N=C(\C)c3cccs3)C2=O)cc1 (stereo unspecified),–,–,–,–,–,·,·
CC1(C)O[C@@H]2[C@H](O1)[C@@H](CO)O[C@H]2n1cc(Br)c(=O)[nH]c1=O,14,–,–,–,–,–,–
Cn1cccc1/C=C1\SC(=S)N(NC(=O)c2ccccc2)C1=O,–,–,–,–,–,·,·
O=C(NC1C2CC3CC(C2)CC1C3)C1CCCCC1 (stereo unspecified),16,–,–,8.6,–,–,–
CS(=O)(=O)N(CC(=O)Nc1cccc([N+](=O)[O-])c1)c1ccccc1,–,–,–,–,–,·,·
COc1ccccc1CNC(=O)C/C(C)=N/NC(=O)Cc1ccc(OC)c(OC)c1,–,–,–,–,–,·,·
COc1ccc(CN(C)CC(=O)Nc2cccc(S(=O)(=O)N3CCCC3)c2)cc1F,–,–,–,–,–,·,·
O=C1CCCN2N=C(SCC(=O)N3N=C(c4ccc(Br)cc4)CC3c3ccc(F)cc3)SC2=N1 (stereo unspecified),14,–,–,–,–,–,–
O=C(c1c(F)cccc1F)N1CCN(c2ccccc2F)CC1,–,–,16,–,–,–,–
O=C(NC12CC3CC(CC(C3)C1)C2)c1ccc(S(=O)(=O)N2CCOCC2)cc1,–,–,11.9,–,–,–,–
O=C(c1ccccc1)c1ccc(OCC(O)CNCc2ccc(Cl)cc2)cc1 (stereo unspecified),12,–,–,–,–,–,–
